SENP8 block-1 = SENP8 protease inhibition; purified SENP8, Z-RLRGG-aminoluciferin cleavage, luminescence; inhibition, % at 10 µM; 330,000 compounds, 1.2% hits; in the data active = inhibition above about 50%
Platelet DG rel = platelet dense granule release activity | human platelet-rich plasma, SFLLRN dense granule ATP release, luminescence | inhibition, %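 (compounds screened at 7.5 µM in platelet-rich plasma)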 | 300,000 compounds, 0.22% hits;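 active = mean replicate score, as percent of positive control, at or above 50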
SENP7 block = blocks the human protease SENP7 | recombinant SENP7, Z-RLRGG-aminoluciferin luminescence, 40 min | inhibition, % at 5 µM | 330,000 compounds, 1.5% hits | AID 434973;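 active = inhibition above about 50% at the single test dose, limit read from the data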;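 also: plate controls were DMSO with enzyme for no effect and no enzyme buffer wells for full effect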
Target sequence (Q9BQF6 706-1050 limits assumed): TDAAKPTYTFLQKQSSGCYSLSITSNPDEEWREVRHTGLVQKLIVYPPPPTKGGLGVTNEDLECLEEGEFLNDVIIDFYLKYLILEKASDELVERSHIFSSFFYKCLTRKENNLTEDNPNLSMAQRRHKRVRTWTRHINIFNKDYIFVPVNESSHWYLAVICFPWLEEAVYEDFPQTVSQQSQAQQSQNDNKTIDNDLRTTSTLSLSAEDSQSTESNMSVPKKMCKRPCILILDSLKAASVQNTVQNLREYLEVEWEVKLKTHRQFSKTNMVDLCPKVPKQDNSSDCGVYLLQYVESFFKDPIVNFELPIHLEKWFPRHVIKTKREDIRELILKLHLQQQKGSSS
SENP6 block = inhibitors of human SENP6 protease | Q9GZR1 | Recombinant SENP6 catalytic domain, aminoluciferin luminescence | inhibition, % at 10 µM | 330,000 compounds, 1.8% hits | AID 2599;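 active = inhibition above about 50% at the single tested dose, limit read from the data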;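 also: plate controls were DMSO wells with enzyme for no effect and DMSO wells lacking enzyme for full effect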
SENP8 block-2 = inhibitors of human SENP8 protease | inhibition, % at 20 µM | 360,000 compounds, 0.64% hits | recombinant SENP8, Nedd8 substrate fluorescence; in the data active = inhibition mostly above about 40%, no sharp cut-off; inactive = mostly below about 27%
SENP1 inh = SENP1 (human) catalytic domain inhibition; 360,000 compounds, 0.21% hits; inhibition, % at 10 µM; AID 624204; Q9P0U3; recombinant SENP1 catalytic domain, CyPet-SUMO1-YPet FRET cleavage;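 active = inhibition at least 30% at 10 µM, raw YFP signal under a set limit, fluorescence ratio 0.5 to 1.5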;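 also: 0% = enzyme with DMSO and 100% = no enzyme wells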
Target sequence (Q9P0U3 419-644 limits assumed): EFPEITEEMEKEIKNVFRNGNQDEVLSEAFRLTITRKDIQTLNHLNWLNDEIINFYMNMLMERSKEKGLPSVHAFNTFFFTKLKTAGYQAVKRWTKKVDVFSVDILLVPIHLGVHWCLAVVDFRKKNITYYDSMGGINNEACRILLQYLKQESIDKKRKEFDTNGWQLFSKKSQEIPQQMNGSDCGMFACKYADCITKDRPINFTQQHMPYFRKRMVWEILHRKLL
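System: Recombinant human SENP1 catalytic domain, His6-tagged | Incubation: Enzyme reaction for 50 min at room temperature, dark | Medium: Tris pH 8 with BME, BSA, NP40 and catalase | Also added: 25 nM SUMO1 FRET substrate | Compound: 10 µM single point, 0.5% DMSO | Measured by: FRET fluorescence in CFP and YFP emission channels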
SENP8 conf = human SENP8 inhibition, confirmed; shares compounds with SENP7 block; inhibition, % at 12.5 µM; Recombinant SENP8, Z-RLRGG-aminoluciferin luminescence, 60 min; 6,200 compounds, 40% hits; AID 488912;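 active = mean inhibition across replicates above about 50%, limit read from the data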
SENP6 conf = confirmation of human SENP6 protease inhibitors; shares compounds with SENP7 block; recombinant SENP6, Z-RLRGG-aminoluciferin luminescence; inhibition, % at 12.5 µM; 6,200 compounds, 58% hits; AID 488915
SENP7 confirm = confirmation of human SENP7 protease inhibitors; shares compounds with SENP7 block; inhibition, % at 12.5 µM; 6,200 compounds, 69% hits; recombinant SENP7, Z-RLRGG-aminoluciferin luminescence, 40 min
Casp3 SENP sel = selectivity test for SENP inhibitors: human caspase-3 inhibition. shares compounds with SENP7 block. purified caspase-3, Z-DEVD-aminoluciferin luminescence, 60 min. inhibition, % at 12.5 µM. 6,200 compounds, 60% hits. AID 488918;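 active = mean inhibition above about 50%, limit read from the data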;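 also: plate controls were enzyme with DMSO for no effect and wells without caspase-3 for full effect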
Luc interf = interferes with luciferase luminescence in SENP counter-screen | shares compounds with SENP7 block | Pre-incubated SENP8/Z-RLRGG-aminoluciferin, luciferase luminescence interference | inhibition, % at 12.5 µM | 6,200 compounds, 39% hits;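 active = mean inhibition above about 50% when retested at one dose, limit read from the data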;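 also: plate controls were DMSO wells with completed reaction for no effect and substrate without enzyme for full effect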
An asterisk follows results filed as active. Shown are actives, neighbours in structure and some others; about 2.6% of the full set was active somewhere.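 The calls were made as follows, unless noted: active = mean inhibition above about 50% in the one-dose retest (limit read from the data); inactive = the rest.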

Cc1ccccc1OCCC(=O)Nc1cc(S(=O)(=O)N2CCCCC2)ccc1N1CCN(C)CC1 was read as SENP8 block-2 2 and SENP1 inh 0.
`O=c1c2ccccc2oc2ccc(-c3ccc4cc[nH]c4c3)cc12` gave SENP8 block-1 53*, SENP7 block 62*, SENP6 block 50*, SENP8 block-2 -18, SENP1 inh 1, SENP8 conf -10, SENP6 conf 4, SENP7 confirm 8, Casp3 SENP sel 3 and Luc interf -2.
For Cc1ccc2nc(NC(=O)c3ccc(-c4nc5ccccc5s4)s3)sc2c1 the results were SENP8 block-1 3, SENP7 block 1, SENP6 block -4, SENP8 block-2 -207 and SENP1 inh -17.
`CCCCC(=O)N1CCN(c2nc3ccc(OCC)cc3s2)CC1` gave SENP8 block-1 -16, Platelet DG rel -2, SENP7 block 14, SENP6 block -4, SENP8 block-2 11 and SENP1 inh 1.
For O=C(c1cc(-c2cccc(O)c2)on1)N1CCOCC1 the results were SENP8 block-1 26, Platelet DG rel 14, SENP7 block 47, SENP6 block 63*, SENP8 block-2 15, SENP1 inh 2, SENP8 conf 48, SENP6 conf 42, SENP7 confirm 70*, Casp3 SENP sel 78* and Luc interf 59*.
For Cc1nc(NC(=O)c2ccccc2)sc1-c1csc(Nc2cccc(Cl)c2)n1 the results were SENP8 block-1 24, Platelet DG rel 4, SENP7 block 9 and SENP6 block 39.
For Nc1ccc(-c2nc3ccc(N)cc3s2)cc1 the results were SENP8 block-1 86*, Platelet DG rel 54*, SENP7 block 95*, SENP6 block 95*, SENP8 block-2 -432, SENP1 inh -79, SENP8 conf 92*, SENP6 conf 92*, SENP7 confirm 99*, Casp3 SENP sel 93* and Luc interf 90*.
CC1=CC(c2ccccc2)=Nc2ccc(C)cc2N1 was read as SENP8 block-1 46, Platelet DG rel 3, SENP7 block 8, SENP6 block 60*, SENP8 block-2 -34, SENP1 inh 0, SENP8 conf 55*, SENP6 conf 28, SENP7 confirm 66*, Casp3 SENP sel 81* and Luc interf 80*.
Cc1cccc(C2NC(=O)c3ccccc3N2)c1 (stereo not given) was read as SENP8 block-2 inactive and SENP1 inh -3.
Screening COCCn1c(C)cc(C(=O)CSc2nnc(C)s2)c1C returned SENP8 block-1 10, Platelet DG rel 3, SENP7 block 50*, SENP6 block 46, SENP8 block-2 19, SENP1 inh 2, SENP8 conf 41, SENP6 conf 38, SENP7 confirm 80*, Casp3 SENP sel 81* and Luc interf 56*.
For Nc1cc(C2CCCC2)nn1-c1ccccc1 the results were SENP8 block-1 32, Platelet DG rel 43, SENP7 block 41, SENP6 block 62*, SENP8 block-2 5, SENP1 inh -4, SENP8 conf 38, SENP6 conf 39, SENP7 confirm 77*, Casp3 SENP sel 81* and Luc interf 55*.
COc1ccc(C(=O)N=c2sc3c(C)ccc(OC)c3n2C)cc1OC was read as SENP8 block-1 76*, Platelet DG rel 2, SENP7 block 89*, SENP6 block 84*, SENP8 block-2 -446, SENP1 inh 4, SENP8 conf 5, SENP6 conf 14, SENP7 confirm 15, Casp3 SENP sel 9 and Luc interf 16.
`O=c1nccc(Nc2ccccc2)[nH]1` gave SENP8 block-1 -1, Platelet DG rel -4, SENP7 block -2, SENP6 block 7, SENP8 block-2 17 and SENP1 inh 2.
For COc1ccc(C2CC=C(C(C)=O)CN2S(=O)(=O)c2ccc(Cl)cc2)cc1 (stereo not given) the results were SENP8 block-2 -14 and SENP1 inh 0.
For C/C(=N\NC(=O)c1cc2ccccc2cc1O)c1ccc(C)o1 the results were SENP8 block-1 68*, Platelet DG rel 22, SENP7 block 63*, SENP6 block 84*, SENP8 block-2 -229, SENP1 inh 23, SENP8 conf 80*, SENP6 conf 78*, SENP7 confirm 95*, Casp3 SENP sel 90* and Luc interf 47.
For COC(=O)c1sc(NC(=O)c2cc3c(s2)CCCC3)nc1C the results were SENP8 block-1 35, Platelet DG rel -2, SENP7 block 80*, SENP6 block 23, SENP8 block-2 -221, SENP1 inh -3, SENP8 conf 34, SENP6 conf 34, SENP7 confirm 90*, Casp3 SENP sel 52* and Luc interf 40.
`COc1ccccc1-c1cc(C(=O)N2CCCC2)no1` gave SENP8 block-1 1, Platelet DG rel 2, SENP7 block 15, SENP6 block 26, SENP8 block-2 1 and SENP1 inh 1.
O=C(O)c1ccc(-c2ccc(OS(=O)(=O)c3ccccc3F)cc2)cc1 was read as SENP8 block-1 41, Platelet DG rel 27, SENP7 block 8, SENP6 block 57*, SENP8 block-2 14, SENP1 inh -17, SENP8 conf 44, SENP6 conf 42, SENP7 confirm 60*, Casp3 SENP sel 11 and Luc interf 6.

Assay outcomes from PubChem BioAssay.
